An excerpt weighted towards active compounds, which were near 4.1% of everything screened.
KCNK9 block – inhibitors of human KCNK9 two-pore domain potassium channel; B-score at 10 µM; 310,000 compounds, 1.2% hits; Q9NPC2; HEK293 KCNK9, FluxOR thallium flux fluorescence; hits give low values;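 active = ratio B-score over 3 SD below the library mean, with starting fluorescence within 5 SD of its mean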;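 also: negative B-score means less thallium flux so channel inhibition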
hERG protect – compounds protecting human hERG from proarrhythmic drug block; CHO-hERG, FluxOR thallium flux, dofetilide IC70 present; 310,000 compounds, 0.51% hits; AID 1511; activation (rescue from dofetilide block), less the hit threshold, % at 10 µM; Q12809;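 active = activation above the mean of controls blocked by dofetilide plus 5 SD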;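 also: thallium influx through hERG after potassium depolarization seen as dye fluorescence rise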
Cl transport mod – KCC2 (human) Cl- transport modulation; 190,000 compounds, 2.2% hits; B-score of Tl+ flux slope (higher = more flux/activation; lower = inhibition) at 10 µM; KCC2 cells, thallium flux FluoZin-2 fluorescence; AID 1456; Q9H2X9;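 active = thallium flux slope and its plate-corrected score both differing from the plate sample mean at a set confidence after two filtering rounds, in either direction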;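 also: slope of fluorescence scaled to starting intensity during 10 to 20 s after thallium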
KCNK3 block – human KCNK3 channel inhibition, primary screen; CHO-KCNK3 thallium flux, FluxOR fluorescence; hits give low values; B-score at 10 µM; 340,000 compounds, 0.84% hits; AID 602410;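 active = B-score under library mean minus 4 SD, starting fluorescence ratio at most library mean plus 5 SD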;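 also: more negative B-score means stronger inhibition of thallium flux through KCNK3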
KCNQ1 act – potentiators or activators of human KCNQ1 potassium channel. P51787. CHO-K1 KCNQ1, thallium flux FluxOR fluorescence; hits give high values. B-score at 10 µM. 310,000 compounds, 0.35% hits;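 active = fluorescence ratio B-score, a plate-corrected score, at least three library SD, with initial intensity B-score within 5 SD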
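System: Stable KCNQ1 CHO-K1 line | Incubation: 90 min dye loading and 20 min compound exposure, both at room temperature | Measure: Ratio B score | Medium: Assay buffer for compound exposure, DMSO matched across wells | Compound dosing: Single-concentration screen | Probe or stimulus: K+/Tl+ depolarizing stimulus | Measured by: Kinetic FluxOR fluorescence, 10 s baseline plus 110 s post-stimulus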
KCNQ1 block – human KCNQ1 channel inhibition. P51787. CHO-K1 KCNQ1, FluxOR thallium flux fluorescence; hits give high values. B-score at 10 µM. 310,000 compounds, 1.3% hits. AID 2642;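 active = compounds whose thallium flux B-score, printed positive for inhibition, exceeds three library SD while starting fluorescence stays within three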;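 also: channel opened by potassium depolarization with thallium stimulus after 20 min compound exposure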
KCNQ1 inh valid – confirmation of human KCNQ1 potassium channel inhibitors; shares compounds with KCNQ1 block; KCNQ1 cell line, FluxOR thallium flux fluorescence; inhibition, % at 10 µM; 1,600 compounds, 93% hits;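 active = primary screen active, with duplicate mean exceeding buffer control mean plus 3 SD of buffer wells, cut at about 28% in these data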
CHO KCNQ1 ctr – KCNQ1 inhibitor counter-screen hit in parental CHO cells. fluorescence ratio (Tl flux) at 10 µM. parental CHO-K1, FluxOR thallium flux fluorescence ratio; hits give low values; zero means no signal rise above baseline. shares compounds with KCNQ1 block. 1,600 compounds, 21% hits. AID 588366;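 active = mean of duplicate thallium-flux fluorescence ratios in parental host cells more than 5 SD below the buffer control mean, cut at about 0.38 in these data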;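 also: ratio is peak minus minimum fluorescence divided by baseline fluorescence; actives read low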
KCNQ1 APC inh – blocks human KCNQ1 current in automated patch clamp | shares compounds with KCNQ1 block | KCNQ1-CHO cells | calls only at 10 µM | 490 compounds, 20% hits | AID 624120;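 active = KCNQ1 current drop exceeding 3 SD of negative control wells, seen in both duplicate runs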;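 also: steady state current during a 2 s step from -80 to +40 mV; negative values mean current inhibition and positive values mean potentiation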
KCNQ2 inh – KCNQ1 inhibitor that also blocks rat KCNQ2 channel | shares compounds with KCNQ1 block | inhibition, % at 10 µM | AID 651746 | KCNQ2 cells, FluxOR thallium flux fluorescence | 1,600 compounds, 71% hits;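 active = mean percent inhibition of the KCNQ2 thallium signal more than 5 SD above the buffer-only control wells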;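 also: KCNQ2 expressed in CHO cells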
KCNQ1-KCNE1 inh – human KCNQ1/KCNE1 inhibition in KCNQ1 specificity screen | shares compounds with KCNQ1 block | KCNQ1/KCNE1 cells, FluxOR thallium flux fluorescence | inhibition, % at 10 µM | 1,600 compounds, 77% hits;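 active = mean percent inhibition of duplicate wells above the buffer-only control mean plus 3 SD of those controls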
Numbers stand for hits; - = inactive; . = no result shown; + = active, no number.

SMILES	KCNK9 block	hERG protect	Cl transport mod	KCNK3 block	KCNQ1 act	KCNQ1 block	KCNQ1 inh valid	CHO KCNQ1 ctr	KCNQ2 inh	KCNQ1-KCNE1 inh	others
CC1CCN(CCCNC(=O)c2ccc3c(=O)n(Cc4ccc(Cl)cc4)c(=S)[nH]c3c2)CC1	-	-	-	-	-	7	-	-	-	-
Cc1cccc(NC(=S)NCCSc2ccc(Cl)cc2)c1	-	-	-	-	-	8	82	-	60%	96%
O=S(=O)(c1ccc2[nH]c3c(c2c1)CCCC3)N1CCCCC1	-	-	.	-	-	9	88	-	75%	110%	KCNQ1 APC inh=+
O=C(O)C(Oc1ccc(Cl)cc1)c1ccc(Cl)cc1 (configuration not stated)	.	.	.	-	.	.	.	.	.	.
CCCCN(c1nc2ccccc2nc1Cl)S(=O)(=O)c1ccc(C)cc1	-	-	.	-	-	11	107.0	0.356	118.0%	144.5%
O=C(CCC1CCCCC1)Nc1nnc(C(F)(F)F)s1	-	-	.	-	-	6	64	-	-	34%
COc1ccccc1C1CCN(C(=O)c2ccccc2)CC1	-	-	.	-	-	-	.	.	.	.
Cc1ccc(O)c(-c2cc3ccccc3[nH]2)c1	-	-	-	-	-	10	132	-	-	166%
CCCCNS(=O)(=O)c1ccc2nc(SCC(N)=O)[nH]c2c1	-	-	-	-	-	-	.	.	.	.
Cc1cc(C)n(CC(=O)N2c3ccccc3Sc3ccc(C(F)(F)F)cc32)n1	-	-	-	-	-	-	.	.	.	.
CC(C)(C)c1ccc(C(=O)NCC(=O)NNC(=O)c2ccccc2O)cc1	-	-	.	-	-	-	.	.	.	.
COc1ccc(NC(=O)c2cc(S(=O)(=O)N3CCOCC3)ccc2C)cc1S(=O)(=O)N1CCOCC1	.	.	.	-	.	.	.	.	.	.
COc1ccc(NC(=O)c2cc(-c3cc(C)cc(C)c3O)n[nH]2)cc1Cl	-	-	-	-9.2	-	8	168	0.27	114%	+
Cc1ccnc(NC(=O)CNC(=O)c2ccc(Br)o2)c1	-	-	.	-	-	-	.	.	.	.
COc1ccccc1-c1ccc(SCc2cccc(C)c2)nn1	-	-	-	-	-	11	-	-	60%	-
CCN(CC)CCCNc1ccc2ncn3c4ccc(O)cc4c(=O)c1c23	.	.	.	-	.	.	.	.	.	.
c1ccc(Cn2ncc3c(N4CCN(C(c5ccccc5)c5ccccc5)CC4)ncnc32)cc1	-	9.4	.	-	-	10	+	0.38	-	-
O=C(c1ccco1)N1CCN=C1SCc1cccc(F)c1	-	-	-	-	-	-	.	.	.	.
O=C(Nc1ccc(Br)c(C(F)(F)F)c1)c1ccccc1	-7.7	-	-	-	-	6	125	-	137%	110%	KCNQ1 APC inh=-
O=C(Nc1ccc2ccccc2c1)C(c1ccccc1)C1CCCC1 (configuration not stated)	-7.5	-	-	-	-	15	138	0.31	123%	167%
Cc1cc(C)cc(NC(=O)Nc2ccc(-n3ccc(C(F)(F)F)n3)cc2)c1	-	-	-	-	-	-	.	.	.	.
Cc1ccc(Cl)cc1N1CCN(C(=O)c2ccc(CN3CCOCC3)cc2)CC1	-	-	-	-	-	-	.	.	.	.
